Entries after “also recorded” stand apart in the source; their conditions may differ. One block for each molecule: values may come before it.
Experiments:
Cytotoxicity assay = type: cell-based, murine; conditions: mouse, 3T3-L1 cells
Human 11β-HSD1 = Human 11β-HSD1 (Homo sapiens, UniProt P28845, C272S); experiment: Biochemical assay of 11β-HSD1; conditions: 11β-HSD1 Ki
Solubility = type: physicochemical
3T3-L1 = experiment: Cytotoxicity assay; type: cell-based, murine; conditions: 3T3-L1; tested concentrations up to 1mM
[1] = system: 3T3-L1 adipogenesis gene transcripts; experiment: qRT-PCR gene expression during 3T3-L1 adipogenesis; type: cell-based, murine
Outline: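 Steady-state transcript levels measured by qRT-PCR in 3T3-L1 cells going through the induction/insulin differentiation protocol, on days 0, 1, 2 and 7. Treated cells compared with differentiating-medium and non-differentiating-medium controls.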

Human PPARγ = molecular target: T1, Human PPARγ (Homo sapiens, UniProt P37231); experiment: Human PPARγ reporter antagonist assay; type: cell-based; conditions: stimulation by rosiglitazone (20 nM); 40 μM to 2 nM
T1 sequence (P37231 238-505 limits assumed): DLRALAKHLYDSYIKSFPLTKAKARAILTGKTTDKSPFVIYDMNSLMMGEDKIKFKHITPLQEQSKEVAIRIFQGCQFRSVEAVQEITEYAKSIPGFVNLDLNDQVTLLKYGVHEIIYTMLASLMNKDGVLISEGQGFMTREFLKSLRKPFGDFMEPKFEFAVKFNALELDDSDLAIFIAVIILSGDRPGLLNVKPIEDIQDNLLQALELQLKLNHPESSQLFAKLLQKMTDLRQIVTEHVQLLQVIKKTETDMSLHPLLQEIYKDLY

[2] = system: human visceral and subcutaneous preadipocytes; experiment: Preadipocyte differentiation assay; type: cell-based
Outline: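 Human visceral or subcutaneous preadipocytes (≤ passage 3) plated at 100,000 cells/well and grown to confluency. Day 0: induction medium ± hydrocortisone hemisuccinate (50 µg/mL) plus vehicle (0.2% DMSO), rosiglitazone (2 µM) or test compound (50, 100 µM); non-differentiating medium as control. Differentiation medium plus treatment from 48 h, refreshed every 48–72 h for 9–14 days. Fixed in 10% buffered formaldehyde; Oil Red O relatively quantified.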

Human GR = molecular target: T2, Human GR (Homo sapiens, UniProt P04150); experiment: Human glucocorticoid receptor; type: cell-based; conditions: transiently GR-transfected MDA-MB-231 cells, 100 nM dexamethasone, 50 μM CA
T2 sequence (P04150 1-777): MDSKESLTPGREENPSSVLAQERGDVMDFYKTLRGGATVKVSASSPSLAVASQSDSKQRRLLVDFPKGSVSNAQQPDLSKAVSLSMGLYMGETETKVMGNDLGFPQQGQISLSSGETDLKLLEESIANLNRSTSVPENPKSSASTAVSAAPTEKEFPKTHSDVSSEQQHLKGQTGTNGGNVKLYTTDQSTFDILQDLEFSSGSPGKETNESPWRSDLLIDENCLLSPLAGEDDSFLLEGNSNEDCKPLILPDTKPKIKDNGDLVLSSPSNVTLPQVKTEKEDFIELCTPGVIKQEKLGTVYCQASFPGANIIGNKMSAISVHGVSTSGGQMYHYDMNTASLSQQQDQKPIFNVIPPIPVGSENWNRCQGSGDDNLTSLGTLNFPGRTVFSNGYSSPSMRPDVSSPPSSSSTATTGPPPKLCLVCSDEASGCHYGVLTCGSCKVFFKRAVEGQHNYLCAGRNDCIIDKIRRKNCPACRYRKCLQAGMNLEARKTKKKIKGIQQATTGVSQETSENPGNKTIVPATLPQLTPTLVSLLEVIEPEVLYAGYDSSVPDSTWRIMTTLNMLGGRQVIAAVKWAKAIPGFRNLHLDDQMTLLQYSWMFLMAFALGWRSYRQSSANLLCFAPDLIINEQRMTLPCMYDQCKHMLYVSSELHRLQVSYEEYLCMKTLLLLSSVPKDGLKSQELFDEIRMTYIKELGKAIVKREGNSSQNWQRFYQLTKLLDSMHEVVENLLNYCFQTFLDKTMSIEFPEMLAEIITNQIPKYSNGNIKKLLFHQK
Outline: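 MDA-MB-231 cells transiently transfected, via Lipofectin, with a GR response element–luciferase reporter or a negative-control reporter. Seeded at 5000 cells/well for 12 h at 37 °C, then switched to phenol red–free DMEM with 2% charcoal-stripped FBS. Test compound (50 µM) or DMSO added 1 h before 100 nM dexamethasone induction; 4 h treatment. Luciferase luminescence read; n = 3, means ± SEM.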

3T3-L1 preadipocytes = experiment: Preadipocyte differentiation assay; type: cell-based, murine
Outline: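 3T3-L1 cells (passages 1–16) seeded at 2.5 × 10^5/well on 0.1% gelatin. Day 0, 24 h after near-confluence: switched to induction DMEM (high glucose, 10% FBS, 0.5 mM IBMX). After 48 h: DMEM + 10% FBS + 10 µg/mL insulin. Negative control kept in non-differentiating medium; positive control differentiating medium + DMSO. Test compound 50–100 µM; run to day 7–10. Oil Red O stained; extracted dye read at 462 nm.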

3T3-L1 cells = experiment: Mitochondria evaluation by confocal microscopy; type: cell-based, murine; conditions: 3T3-L1 adipogenesis assay, day 7, CA 50 μM
Outline: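 3T3-L1 cells put through the adipogenesis protocol in 8-well chambers, test compound 50 µM. On day 7, live cells stained with MitoTracker Deep Red (50 nM final) and Hoechst 33342, PBS-washed, and imaged by spinning-disk confocal at 63×. Mean mitochondrial tracker intensity quantified.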

[3] = system: Normal mouse fibroblast (ATCC: CRL-2907); experiment: Nascent; type: cell-based; conditions: CA 50 μM, 2 h
Outline: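 Mouse embryonic fibroblasts (CRL-2907) seeded at 2 × 10^4/well on 1% gelatin-coated slides and cultured 12 h at 37 °C in phenol red–free IMDM with 10% FBS. Test compound (50 µM) or DMSO given 2 h before click labelling with an alkyne o-propargyl-puromycin probe. Cycloheximide (20 nM, 30 min prior) served as positive control. Confocal imaging at 20×; whole-image montage quantified.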

[4] = system: 11β-HSD1, PPARγ, PGC-1α protein expression in 3T3-L1; experiment: Western blot analysis during 3T3-L1 adipogenesis; type: cell-based, murine
Outline: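 3T3-L1 cells in non-differentiating medium, differentiating medium, differentiating medium + rosiglitazone, or differentiating medium + test compound (50 µM); sampled on days 3 and 7. Lysed in Tris/NaCl/EDTA/EGTA buffer with Triton X-100, deoxycholate, SDS, glycerol and protease/phosphatase inhibitors. 30 µg total protein loaded; tubulin used as loading control. Bands quantified; n = 3, means ± SEM.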

11β-HSD2 = conditions: cited from earlier work
[5] = system: 11β-HSD1 in J774.1 macrophage; conditions: LPS activated murine J774.1 macrophage; cited from earlier work

Human 11β-HSD1, sequence (P28845 24-292 C272S): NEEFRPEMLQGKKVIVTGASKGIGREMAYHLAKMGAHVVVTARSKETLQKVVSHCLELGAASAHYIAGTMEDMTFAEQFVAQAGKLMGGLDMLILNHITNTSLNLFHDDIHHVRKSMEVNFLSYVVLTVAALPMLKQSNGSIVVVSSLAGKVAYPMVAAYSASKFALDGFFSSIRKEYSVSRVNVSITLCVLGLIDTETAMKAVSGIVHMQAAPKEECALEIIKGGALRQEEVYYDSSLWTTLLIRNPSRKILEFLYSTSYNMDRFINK

activity relative to compound 15 (Human 11β-HSD1): five-fold less activity
SMILES: C=C1CC[C@]2(C[C@@H]1O)[C@H](C)CC[C@@H]2C(=O)O [Compound 16]
EC50 at 72 h (Cytotoxicity assay): > 500 µM

SMILES: CC1=CC[C@@]2(C[C@@H]1O)[C@H](C(=O)O)CC[C@H]2C(C)C [Compound 7]
EC50 at 72 h (Cytotoxicity assay): > 500 µM

solubility properties (Solubility): acceptable and similar to CA
SMILES: CC1=CC[C@@]2(C=C1)[C@@H](C(=O)O)CC[C@H]2C1CCCCC1 [Compound 19]

SMILES: CC1=CC[C@@]2(C[C@@H]1O)[C@@H](C(N)=O)CC[C@H]2C(C)C [Compound 6]
EC50 at 72 h (Cytotoxicity assay): > 500 µM

SMILES: CC(=O)O[C@@H]1C[C@@](C)(O)CC[C@]12[C@@H](C(=O)O)CC[C@H]2C(C)C [Compound 11]
EC50 at 72 h (Cytotoxicity assay): > 500 µM

SMILES: CC(C)[C@@H]1CC[C@H](C(=O)O)[C@]12C[C@@H](O)[C@@](C)(O)[C@@H](O)C2 [Compound 12]
EC50 at 72 h (Cytotoxicity assay): > 500 µM

SMILES: CC(=O)O[C@H]1C[C@]2(CC=C1C)[C@@H](C(=O)O)CC[C@H]2C(C)C [Compound 8]
EC50 at 72 h (Cytotoxicity assay): > 500 µM

SMILES: C=C1CC[C@@]2(C[C@@H]1OC(C)=O)[C@@H](C(=O)O)CC[C@H]2C(C)C [Compound 14]
EC50 at 72 h (Cytotoxicity assay): > 500 µM

solubility properties (Solubility): acceptable and similar to CA
SMILES: CC1=CC[C@@]2(C[C@@H]1O)[C@@H](C(=O)O)CC[C@H]2C1CCCCC1 [Compound 20]
EC50 at 72 h (Cytotoxicity assay): > 500 µM
increase of potency over CA (Human 11β-HSD1): three-fold increase of potency; also recorded: three-fold increase in potency

SMILES: CC1=CC[C@@]2([C@H](O)C1)[C@@H](C(=O)O)CC[C@H]2C(C)C [Compound 10]
EC50 at 72 h (Cytotoxicity assay): > 500 µM

SMILES: CC1=CC[C@@]2(C[C@@H]1O)[C@@H](C(=O)O)CC[C@H]2C(C)C [Compound 1, (+)-colletoic acid]
cytotoxicity (cell viability) (3T3-L1): no cytotoxicity
EC50 at 72 h (Cytotoxicity assay): > 500 µM
FABP4 and FASN mRNA expression, lower than in differentiated control cells ([1]; 3T3-L1): at least 10 fold
PGC-1α mRNA expression, differentiated control cells versus CA-treated cells ([1]; 3T3-L1): at least ten-fold greater
C/EBPα, β and δ mRNA expression ([1]; 3T3-L1, day 1–2, vs differentiated control): significant reduction
PPARγ and PGC-1α mRNA expression level ([1]; 3T3-L1, vs differentiated cells): greatly reduced
11β-HSD1 mRNA expression ([1]; 3T3-L1, vs differentiated control cells): reduced
PPARγ antagonistic activity (Human PPARγ): no quantifiable PPARγ antagonistic activity
effect when added at day 3 after induction ([2]; human preadipocytes): no quantifiable effect
inhibition of adipogenesis in human preadipocytes ([2]; human visceral and subcutaneous preadipocytes, 10–14 days, CA 50–100 μM): modest inhibition of adipogenesis
GR activation (Human GR): did not inhibit GR activation
effect on adipogenesis when added after day 3 (3T3-L1 preadipocytes; 3T3-L1): little to no significant effect
inhibition of adipogenesis (Oil Red O staining) (3T3-L1 preadipocytes; 3T3-L1, 7 days, compound added at induction, CA 50–100 μM): clearly inhibited adipogenesis
lipid droplets (LipidTox) compared to NDM control cells (3T3-L1 preadipocytes; 3T3-L1, CA 50 μM): no significant difference
mitochondrial mass (mitochondrial tracker mean intensity) (3T3-L1 cells): less mitochondrial mass
global protein synthesis compared to DMSO control [3]: No significant changes
PGC-1α, 11β-HSD1 and PPARγ protein expression ([4]; 3T3-L1, day 3, CA 50 μM): No significant change
PGC-1α, 11β-HSD1 and PPARγ protein expression ([4]; 3T3-L1, day 7, CA 50 μM): down-regulation
11β-HSD2 inhibition (11β-HSD2): no observable 11β-HSD2 inhibition
conversion of [3H]-cortisone to [3H]-cortisol [5]: inhibits the conversion

SMILES: CC1=CC[C@@]2(C[C@H]1O)[C@@H](C(C)C)CC[C@H]2C(=O)O (single isomer, unassigned) [ent-1, (−)-Colletoic Acid]
EC50 at 72 h (Cytotoxicity assay): > 500 µM

SMILES: CC1=CC[C@@]2(CC1=O)[C@@H](C(=O)O)CC[C@H]2C(C)C [Compound 9]
EC50 at 72 h (Cytotoxicity assay): > 500 µM

SMILES: COC(=O)[C@H]1CC[C@@H](C(C)C)[C@@]12CC=C(C)[C@@H](O)C2 [Compound 5]
EC50 at 72 h (Cytotoxicity assay): > 500 µM

SMILES: C=C1CC[C@@]2(C(OC)[C@@H]1O)[C@@H](C(=O)O)CC[C@H]2C(C)C (stereo partly shown) [Compound 13]
EC50 at 72 h (Cytotoxicity assay): > 500 µM

SMILES: C=C1CC[C@@]2(C[C@@H]1O)[C@@H](C(=O)O)CC[C@H]2C(C)C [Compound 15]
EC50 at 72 h (Cytotoxicity assay): > 500 µM

SMILES: CC1=CC[C@@]2([C@H](O)C1)[C@@H](C(=O)O)CC[C@H]2C1CCCCC1 [Compound 18]
EC50 at 72 h (Cytotoxicity assay): > 500 µM

SMILES: CC1(C)[C@@H](OC(=O)CCC(=O)O)CC[C@]2(C)[C@H]3C(=O)C=C4[C@@H]5C[C@@](C)(C(=O)O)CC[C@]5(C)CC[C@@]4(C)[C@]3(C)CC[C@@H]12 [Compound 4, carbenoxolone, reference compound]
EC50 at 72 h (Cytotoxicity assay): > 500 µM

— publication PMC8688139 (Journal of medicinal chemistry, 2019)
